Experimental data reported in ChEMBL document CHEMBL4428110, “Synthesis and bioactivity of novel isoxazole chalcone derivatives on tyrosinase and melanin synthesis in murine B16 cells for the treatment of vitiligo” (Bioorg Med Chem, 2016).
Active and inactive are the calls of the source. The calls are words filed in the database; no cut-off is given here.

What was measured:
Tyrosinase = target: T1, Tyrosinase (Agaricus bisporus, UniProt O42713); test: Activation of mushroom tyrosinase using L-tyrosine as substrate preincubated for 5 mins followed by substrate addition measured after 30 mins by ELISA
T1 sequence (O42713 whole entry): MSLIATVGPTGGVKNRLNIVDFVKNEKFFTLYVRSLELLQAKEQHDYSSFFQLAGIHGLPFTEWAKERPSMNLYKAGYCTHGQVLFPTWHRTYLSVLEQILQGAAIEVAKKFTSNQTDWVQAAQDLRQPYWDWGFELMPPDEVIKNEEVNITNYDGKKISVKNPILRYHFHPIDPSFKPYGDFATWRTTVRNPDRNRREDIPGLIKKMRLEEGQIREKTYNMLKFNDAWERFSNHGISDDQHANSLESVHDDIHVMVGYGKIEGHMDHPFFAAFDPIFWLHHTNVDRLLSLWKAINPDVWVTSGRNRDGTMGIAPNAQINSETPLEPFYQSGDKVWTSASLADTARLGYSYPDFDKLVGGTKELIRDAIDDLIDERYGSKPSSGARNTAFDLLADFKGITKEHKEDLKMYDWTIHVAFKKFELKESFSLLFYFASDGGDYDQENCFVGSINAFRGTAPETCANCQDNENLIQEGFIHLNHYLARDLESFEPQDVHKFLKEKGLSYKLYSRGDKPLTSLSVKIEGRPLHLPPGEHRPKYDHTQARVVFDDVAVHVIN
Procedure, shortened: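 Mushroom tyrosinase activation: test compounds (0.5–300 μM) in DMSO preincubated with enzyme 5 min at 25–30 °C, then L-tyrosine (2 mM, 0.1 mL) added and incubated a further 30 min; absorbance read at 490 nm. Rate of activation = [(C−D)−(A−B)]/(A−B)×100, A being the enzyme-only system. EC50 reported as mean ± SD of three independent experiments.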

[1] = target: T2, Tyrosinase (Mus musculus) (UniProt P11344); test: Activation of tyrosinase in mouse B16F10 cells assessed as melanin production at 50 uM after 48 hrs by spectrophotometric analysis relative to control; type: cell-based
T2 sequence (whole entry): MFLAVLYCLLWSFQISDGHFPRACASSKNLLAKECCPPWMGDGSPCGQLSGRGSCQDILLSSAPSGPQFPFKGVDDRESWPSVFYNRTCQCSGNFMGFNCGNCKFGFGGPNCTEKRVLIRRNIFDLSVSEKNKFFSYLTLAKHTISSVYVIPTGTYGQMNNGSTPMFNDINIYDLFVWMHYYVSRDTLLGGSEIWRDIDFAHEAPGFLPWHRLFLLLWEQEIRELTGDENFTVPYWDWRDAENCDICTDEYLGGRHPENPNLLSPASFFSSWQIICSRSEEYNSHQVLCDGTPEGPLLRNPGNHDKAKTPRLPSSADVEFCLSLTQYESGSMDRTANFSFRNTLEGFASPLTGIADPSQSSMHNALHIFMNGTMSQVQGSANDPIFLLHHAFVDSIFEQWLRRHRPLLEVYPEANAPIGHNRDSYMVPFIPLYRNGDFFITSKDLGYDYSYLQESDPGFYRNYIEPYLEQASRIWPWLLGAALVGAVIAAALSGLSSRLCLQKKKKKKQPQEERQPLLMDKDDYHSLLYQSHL
Procedure, shortened: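 B16F10 cells grown in DMEM with 10% heat-inactivated FBS and penicillin/streptomycin at 37 °C, 5% CO2. Seeded at 5×10⁵ cells/well in 6-well plates for 24 h, then exposed to 50 μM compound for 48 h. After a cold PBS wash, cells were lysed in RIPA buffer 40 min on ice and dissolved in 1 M NaOH 2 h at 60 °C. Melanin was read at 405 nm and normalized; three separate experiments.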

B16-F10 = test: Cytotoxicity against mouse B16F10 cells assessed as reduction in cell viability at 50 uM after 24 hrs by CCK-8 assay; type: cell-based; conditions: b16-f10, 24 h
Procedure, shortened: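 Viability: B16F10 cells (DMEM, 10% FBS, 37 °C, 5% CO2) plated at 5×10³ cells/well in 96-well plates, left 12 h, then given fresh medium with 50 μM compound for 24 h. After a cold PBS wash, CCK-8 added for 2 h at 37 °C and absorbance read at 450 nm. Proliferation expressed relative to untreated control; mean ± SD of three experiments.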

[2] = target: T2, Tyrosinase (Mus musculus); test: Potency index, ratio of compound activity to 8-MOP activity for tyrosinase activation in mouse B16F10 cells assessed as melanin production; type: cell-based

O=C(/C=C/c1ccccc1)c1ccc(CCc2cn(Cc3cccc(F)c3)nn2)cc1
EC50 (Tyrosinase): 5.6 µM

O=C(/C=C/c1ccccc1)c1ccc(OCc2cc(-c3ccc(Cl)c(Cl)c3)no2)cc1
EC50 (Tyrosinase): 2.5 µM
Activity [1]: Active
Activity (B16-F10): Non-Toxic

COc1ccc(-c2cc(COc3ccc(C(=O)/C=C/c4ccccc4)cc3)on2)cc1
EC50 (Tyrosinase): 47.2 µM
Activity (B16-F10): Non-Toxic

Cc1ccc(-c2cc(COc3ccc(C(=O)/C=C/c4ccccc4)cc3)on2)o1
EC50 (Tyrosinase): 35.6 µM
Activity (B16-F10): Non-Toxic

O=C(/C=C/c1ccc(Cl)cc1)c1ccc2nc(NC(=O)c3ccccc3)sc2c1
EC50 (Tyrosinase): 9.6 µM

O=C(/C=C/c1ccccc1)c1ccc(OCc2cc(-c3cccs3)no2)cc1
EC50 (Tyrosinase): 56.2 µM
Activity (B16-F10): Non-Toxic

O=C(/C=C/c1ccccc1)c1ccc(OCc2cc(-c3ccc([N+](=O)[O-])cc3)no2)cc1
EC50 (Tyrosinase): > 100 µM
Activity (B16-F10): Non-Toxic

O=C(/C=C/c1ccccc1)c1ccc(CCc2cn(Cc3ccc(Cl)c(Cl)c3)nn2)cc1
EC50 (Tyrosinase): 1.71 µM

O=C(/C=C/c1ccccc1)c1ccc(OCc2cc(-c3cccc(OC(F)(F)F)c3)no2)cc1
EC50 (Tyrosinase): 25.5 µM
Activity [1]: Active
Activity (B16-F10): Non-Toxic

O=C(/C=C/c1ccccc1)c1ccc(OCc2cc(-c3cccc(F)c3)no2)cc1
EC50 (Tyrosinase): 21.3 µM
Activity [1]: 330%
Ratio [2]: 4
Activity (B16-F10): Non-Toxic

Cc1ccc(/C=C/C(=O)c2ccc3nc(NC(=O)c4ccccc4)sc3c2)cc1
EC50 (Tyrosinase): 17.1 µM

COc1c2occc2cc2ccc(=O)oc12 [METHOXSALEN]
EC50 (Tyrosinase): 14.8 µM
Activity [1]: 115%

O=C(/C=C/c1ccccc1)c1ccc(OCc2cc(-c3ccc4c(c3)OCCO4)no2)cc1
EC50 (Tyrosinase): > 100 µM
Activity [1]: 438%
Ratio [2]: 4
Activity (B16-F10): Non-Toxic

O=C(/C=C/c1ccccc1)c1ccc(OCc2cc(-c3ccc(Cl)cc3)no2)cc1
EC50 (Tyrosinase): 8.1 µM
Activity (B16-F10): Non-Toxic

O=C(/C=C/c1ccccc1)c1ccc(CCc2cn(Cc3ccc(Cl)cc3)nn2)cc1
EC50 (Tyrosinase): 23.9 µM

Cc1ccc(S(=O)(=O)Nc2ccc(C(=O)/C=C/c3ccc(Cl)cc3)cc2)cc1
EC50 (Tyrosinase): 25.8 µM

O=C(/C=C/c1ccccc1)c1ccc(OCc2cc(-c3cc(Cl)cc(Cl)c3)no2)cc1
EC50 (Tyrosinase): 12.7 µM
Activity [1]: 57%
Activity (B16-F10): Non-Toxic

O=C(/C=C/c1ccccc1)c1ccc(OCc2cc(-c3ccc(I)o3)no2)cc1
EC50 (Tyrosinase): 11.4 µM
Activity (B16-F10): Non-Toxic

O=C(/C=C/c1ccccc1)c1ccc(OCc2cc(-c3ccc(F)c(F)c3)no2)cc1
EC50 (Tyrosinase): 1.3 µM
Activity [1]: 463%
Ratio [2]: 3
Activity (B16-F10): Non-Toxic

COc1ccccc1-c1cc(COc2ccc(C(=O)/C=C/c3ccccc3)cc2)on1
EC50 (Tyrosinase): 65.3 µM
Activity (B16-F10): Non-Toxic

O=C(/C=C/c1ccccc1)c1ccc(OCc2cc(-c3ccc(Cl)c(F)c3)no2)cc1
EC50 (Tyrosinase): 3 µM
Activity [1]: Active
Activity (B16-F10): Non-Toxic

CN(C)c1ccc(-c2cc(COc3ccc(C(=O)/C=C/c4ccccc4)cc3)on2)cc1
EC50 (Tyrosinase): 28.9 µM
Activity (B16-F10): Non-Toxic

O=C(/C=C/c1ccc(Cl)cc1)c1ccc(NC(=O)c2ccccc2)cc1
EC50 (Tyrosinase): 21.1 µM

O=C(/C=C/c1ccccc1)c1ccc(OCc2cc(-c3ccccc3)no2)cc1
EC50 (Tyrosinase): 78.1 µM
Activity (B16-F10): Non-Toxic

O=C(/C=C/c1ccccc1)c1ccc(CCc2cn(Cc3cccc(Cl)c3)nn2)cc1
EC50 (Tyrosinase): 11.9 µM

O=C(/C=C/c1ccccc1)c1ccc(CCc2cn(Cc3ccc(F)cc3)nn2)cc1
EC50 (Tyrosinase): 14.6 µM

O=C(/C=C/c1ccccc1)c1ccc(OCc2cc(-c3ccc(F)cc3)no2)cc1
EC50 (Tyrosinase): 6.4 µM
Activity (B16-F10): Non-Toxic

COc1cccc(Cn2cc(CCc3ccc(C(=O)/C=C/c4ccccc4)cc3)nn2)c1
EC50 (Tyrosinase): 37.4 µM

O=C(/C=C/c1ccccc1)c1ccc(OCc2cc(-c3cccc(Cl)c3)no2)cc1
EC50 (Tyrosinase): 23.8 µM
Activity (B16-F10): Non-Toxic

Nc1nc2ccc(C(=O)/C=C/c3ccc(Cl)cc3)cc2s1
EC50 (Tyrosinase): 30.6 µM
